In the assay the target is T1, Aminopeptidase N (Sus scrofa, UniProt P15145).
T1 sequence (P15145 whole entry): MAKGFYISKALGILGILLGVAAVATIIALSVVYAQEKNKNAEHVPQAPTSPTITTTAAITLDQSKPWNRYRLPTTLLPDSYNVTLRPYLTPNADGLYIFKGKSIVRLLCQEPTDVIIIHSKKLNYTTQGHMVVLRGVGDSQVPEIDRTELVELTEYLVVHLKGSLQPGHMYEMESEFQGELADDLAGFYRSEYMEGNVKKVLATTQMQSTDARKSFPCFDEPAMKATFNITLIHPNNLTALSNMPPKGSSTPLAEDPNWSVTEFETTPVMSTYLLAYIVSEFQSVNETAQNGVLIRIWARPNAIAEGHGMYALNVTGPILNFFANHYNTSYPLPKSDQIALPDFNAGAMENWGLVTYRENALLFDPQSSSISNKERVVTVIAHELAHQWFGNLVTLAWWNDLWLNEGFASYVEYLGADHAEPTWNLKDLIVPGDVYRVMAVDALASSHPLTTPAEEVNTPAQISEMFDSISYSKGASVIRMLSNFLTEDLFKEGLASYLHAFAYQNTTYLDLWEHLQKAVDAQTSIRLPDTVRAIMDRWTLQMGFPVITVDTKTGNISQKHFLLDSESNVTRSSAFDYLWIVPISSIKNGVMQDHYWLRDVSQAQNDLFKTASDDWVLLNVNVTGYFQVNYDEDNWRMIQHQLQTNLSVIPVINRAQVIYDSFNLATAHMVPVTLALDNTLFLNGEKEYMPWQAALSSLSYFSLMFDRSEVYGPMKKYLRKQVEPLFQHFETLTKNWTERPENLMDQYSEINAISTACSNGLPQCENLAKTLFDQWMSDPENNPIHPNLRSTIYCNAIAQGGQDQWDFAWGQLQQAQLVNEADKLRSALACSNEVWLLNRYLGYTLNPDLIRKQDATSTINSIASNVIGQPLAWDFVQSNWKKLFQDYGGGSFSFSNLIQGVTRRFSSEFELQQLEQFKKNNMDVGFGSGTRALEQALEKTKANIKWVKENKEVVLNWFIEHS
As to the kind of experiment: Inhibition of microsomal […] aminopeptidase in pig kidney. The gist of the method:
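Porcine kidney microsomal APN, ammonium sulfate suspension diluted 600-fold in Tris-HCl (25 mM, pH 7.4). Activity compared with enzyme run without inhibitor.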

Regarding `O=C(NO)C(Cc1ccccc1)C(=O)NCc1ccccc1` (centres undefined), the IC50 (in general, the concentration at which inhibition is half-maximal) was > 10000 nM.
Consider `CC(C)CC(C(=O)NO)C(=O)NCCCc1ccccc1` (centres undefined), for which the IC50 amounted to 528 nM.
Next, `CC(C)CC(C(=O)NO)C(=O)NCCc1ccccc1` (centres undefined): 984 nM.
For `CC(C)CC(C(=O)NO)C(=O)NCc1ccc(Cl)cc1` (centres undefined), it took 2520 nM to reach half-maximal inhibition (IC50).
Next, `CC(C)CC(C(=O)NO)C(=O)NCc1ccccc1` (centres undefined): 590 nM; `CC(C)CC(C(=O)NO)C(=O)NCCCCc1ccccc1` (centres undefined): 82 nM; `O=C(NO)C(Cc1cccc(Oc2ccccc2)c1)C(=O)NCc1ccccc1` (centres undefined): > 10000 nM.
The figure for `CC(C)CC(C(=O)NO)C(=O)N1CCC(Cc2ccccc2)CC1` (centres undefined) is 452 nM; for `O=C(NO)C(Cc1ccccc1)C(=O)NCCCCc1ccccc1` (centres undefined) it is > 10000 nM.
Compound `Cn1c(CC(C(=O)NO)C(=O)NCc2ccccc2)nc2ccccc21` (centres undefined) gave an IC50 of 718 nM.
The figure for `O=C(NO)C(Cc1cccc(Oc2ccccc2)c1)C(=O)NCCCCc1ccccc1` (centres undefined) is > 10000 nM; for `CC(C)CC(C(=O)NO)C(=O)NC1CCc2ccccc2C1` (centres undefined) it is 3040 nM.
`CC(C)CC(C(=O)NO)C(=O)NCc1cccc(Oc2ccccc2)c1` (centres undefined) registered an IC50 of 443 nM.
Next, `CC(C)CC(C(=O)NO)C(=O)NCc1ccc(F)cc1` (centres undefined): 3000 nM.

For the origin of these results see ChEMBL document CHEMBL1144529, “A library of novel hydroxamic acids targeting the metallo-protease family: design, parallel synthesis and screening” (Bioorg Med Chem, 2007).
